Measurements reported in ChEMBL document CHEMBL3286149, “Synthesis of rigidified eIF4E/eIF4G inhibitor-1 (4EGI-1) mimetic and their in vitro characterization as inhibitors of protein-protein interaction” (J Med Chem, 2014).

Assays:
[1] = Antiproliferative activity against human CRL2813 cells assessed as inhibition of cell proliferation after 5 days by sulforhodamine B assay; assay type: functional, cell-based; conditions: CRL2813, 120 h
Outline: (§1)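 Adherent cells (CRL-2351 breast, CRL-2813 melanoma) in 96-well plates kept 5 days with compound at 0.54–20 μM. Fixed in cold 10% TCA at 4 °C overnight, stained 1 h at RT with 0.057% SRB in 1% acetic acid, unbound dye removed with 1% acetic acid, bound dye dissolved in 10 mM Tris pH 10, absorbance read at 510 nm. IC50 reported.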

[2] = Antiproliferative activity against human CRL2351 cells assessed as inhibition of cell proliferation after 5 days by sulforhodamine B assay; assay type: functional, cell-based; conditions: 120 h; outline: as §1
[3] = Retention time of the compound by RP-HPLC analysis; assay type: physicochemical
Outline: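 C18 Xbridge column (4.6 mm × 100 mm), 1 mL/min, detection at 254 nm. Mobile phase A 0.1% v/v FA in water, B 0.1% v/v TFA in acetonitrile. Linear gradient usually 0–100% B over 26 min; some runs 50–100% B over 20 min or 30–100% B over 26 min.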

[4] = target: Eukaryotic translation initiation factor 4E (Homo sapiens, UniProt P06730); assay: Displacement of N-alpha-fluorescein tagged eIF4G-derived peptide from GST-DN26-eIF4E (unknown origin) by fluorescence polarization assay
Sequence of Eukaryotic translation initiation factor 4E (P06730 whole entry): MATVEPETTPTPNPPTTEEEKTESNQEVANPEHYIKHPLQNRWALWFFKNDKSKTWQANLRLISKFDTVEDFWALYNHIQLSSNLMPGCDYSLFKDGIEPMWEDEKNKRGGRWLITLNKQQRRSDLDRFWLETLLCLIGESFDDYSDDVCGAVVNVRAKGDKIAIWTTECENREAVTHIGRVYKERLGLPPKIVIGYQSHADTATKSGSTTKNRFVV

| Structure (SMILES) | Retention_time [3] [min] | IC50 [4] [µM] | IC50 [1] [µM] | IC50 [2] [µM] |
| --- | --- | --- | --- | --- |
| O=C(O)/C(Cc1ccccc1[N+](=O)[O-])=N\Nc1nc2c(s1)CCc1c-2ccc(Cl)c1Cl | 11.39 | – | 10.6 | 11.2 |
| O=C(O)/C(Cc1ccccc1[N+](=O)[O-])=N/Nc1nc2c(s1)CSc1c-2ccc(Cl)c1Cl | 15.66 | – | 4.5 | 9.1 |
| O=C(O)/C(Cc1ccccc1[N+](=O)[O-])=N\Nc1nc2c(s1)CSc1c-2ccc(Cl)c1Cl | 18.23 | – | 7 | 16.7 |
| O=C(O)/C(Cc1ccccc1[N+](=O)[O-])=N\Nc1nc2c(s1)CSc1cc(Cl)c(Cl)cc1-2 | 13.33 | – | 10.5 | 17.7 |
| O=C(O)/C(Cc1ccccc1[N+](=O)[O-])=N/Nc1nc2c(s1)C[S+]([O-])c1cc(Cl)c(Cl)cc1-2 (stereo not drawn) | 9.82 | – | 7.5 | > 20 |
| O=C(O)/C(Cc1ccccc1[N+](=O)[O-])=N\Nc1nc2c(s1)CS(=O)(=O)c1c-2ccc(Cl)c1Cl | 13.63 | – | – | – |
| O=C(O)/C(Cc1ccccc1[N+](=O)[O-])=N\Nc1nc2c(s1)C[S+]([O-])c1c-2ccc(Cl)c1Cl (stereo not drawn) | 10.12 | – | 11.4 | 19.8 |
| O=C(O)/C(Cc1ccccc1[N+](=O)[O-])=N\Nc1nc2c(s1)COc1cc(Cl)c(Cl)cc1-2 | 14.74 | – | 8.7 | 15.4 |
| O=C(O)/C(Cc1ccccc1[N+](=O)[O-])=N/Nc1nc2c(s1)COc1cc(Cl)c(Cl)cc1-2 | 12.77 | – | 3.1 | 5.2 |
| O=C(O)/C(Cc1ccccc1[N+](=O)[O-])=N/Nc1nc2c(s1)C[S+]([O-])c1c-2ccc(Cl)c1Cl (stereo not drawn) | 8.74 | – | 11.2 | > 20 |
| O=C(O)/C(Cc1ccccc1[N+](=O)[O-])=N\Nc1nc(-c2ccc(Cl)c(Cl)c2)cs1 | – | – | 15.3 | 11.6 |
| O=C(O)/C(Cc1ccccc1[N+](=O)[O-])=N/Nc1nc2c(s1)CSc1cc(Cl)c(Cl)cc1-2 | 10.33 | – | 5.1 | 17.6 |
| O=C(O)/C(Cc1ccccc1[N+](=O)[O-])=N/Nc1nc2c(s1)CCc1c-2ccc(Cl)c1Cl | 8.69 | – | 3.6 | 4.4 |
| O=C(O)/C(Cc1ccccc1[N+](=O)[O-])=N\Nc1nc2c(s1)COc1c-2ccc(Cl)c1Cl | 13.6 | – | 12.3 | > 20 |
| O=C(O)/C(Cc1ccccc1[N+](=O)[O-])=N/Nc1nc2c(s1)CS(=O)(=O)c1cc(Cl)c(Cl)cc1-2 | 11.48 | – | – | – |
| O=C(O)/C(Cc1ccccc1[N+](=O)[O-])=N/Nc1nc2c(s1)COc1c-2ccc(Cl)c1Cl | 11.6 | – | 5.8 | 16.6 |
| O=C(O)/C(Cc1ccccc1[N+](=O)[O-])=N\Nc1nc2c(s1)CS(=O)(=O)c1cc(Cl)c(Cl)cc1-2 | 12.41 | – | – | – |
| O=C(O)/C(Cc1ccccc1[N+](=O)[O-])=N\Nc1nc2c(s1)C[S+]([O-])c1cc(Cl)c(Cl)cc1-2 (stereo not drawn) | 10.38 | – | 4.1 | 10.3 |
| O=C(O)/C(Cc1ccccc1[N+](=O)[O-])=N/Nc1nc2c(s1)CS(=O)(=O)c1c-2ccc(Cl)c1Cl | 12.41 | – | – | – |

The next lines start with results.

| Retention_time [3] [min] | IC50 [4] [µM] | Structure (SMILES) | IC50 [1] [µM] | IC50 [2] [µM] |
| --- | --- | --- | --- | --- |
| 10.79 | 34 | O=C(O)/C(Cc1ccccc1[N+](=O)[O-])=N\Nc1nc2c(s1)CCc1cc(Cl)c(Cl)cc1-2 | 12 | > 20 |
| 8.78 | – | COc1ccc2c(c1OC)OCc1sc(N/N=C(\Cc3ccccc3[N+](=O)[O-])C(=O)O)nc1-2 | > 20 | – |
| 8.37 | 21.5 | O=C(O)/C(Cc1ccccc1[N+](=O)[O-])=N/Nc1nc2c(s1)CCc1cc(Cl)c(Cl)cc1-2 | 3.8 | 4.1 |
| 11.22 | – | COc1cc2c(cc1OC)-c1nc(N/N=C(/Cc3ccccc3[N+](=O)[O-])C(=O)O)sc1CC2 | > 20 | > 20 |
| 9.07 | – | COc1cc2c(cc1OC)-c1nc(N/N=C(\Cc3ccccc3[N+](=O)[O-])C(=O)O)sc1CO2 | > 20 | – |
| 10.9 | – | COc1cc2c(cc1OC)-c1nc(N/N=C(/Cc3ccccc3[N+](=O)[O-])C(=O)O)sc1CO2 | – | – |
| 10.38 | – | COc1ccc2c(c1OC)OCc1sc(N/N=C(/Cc3ccccc3[N+](=O)[O-])C(=O)O)nc1-2 | – | – |
| 10 | – | COc1cc2c(cc1OC)-c1nc(N/N=C(\Cc3ccccc3[N+](=O)[O-])C(=O)O)sc1CC2 | 12.1 | > 20 |
